From ChEMBL document CHEMBL1123569 (J Med Chem, 1987)
pIC50: −log10 of the molar value. *1 amine or outer side, *2 acyl side, *3 side chain or, on linkers, in order; H or OH if unused. Where a SMILES comes first, the peptide text is derived from it. [ ]: non-standard residue; d: D form. The star is where a group is joined. ξ: configuration not given here. Met(O2) = CS(=O)(=O)CC[C@H](N)C(=O)O; Sta = CC(C)C[C@H](N)[C@@H](O)CC(=O)O; X1 = O=C(C(N[*:1])c1cccs1)[*:2]; ξGly(cPent) = NC(C(=O)O)C1CCCC1; Cha = N[C@@H](CC1CCCCC1)C(=O)O; Isovaleryl = CC(C)CC(=O)*; ξChg = NC(C(=O)O)C1CCCCC1; ξPhg = NC(C(=O)O)c1ccccc1; Nle = CCCC[C@H](N)C(=O)O; Boc = CC(C)(C)OC(=O)*; Bn = c1ccc(C*)cc1; X2 = c1cncc(C*)c1

The compounds below were run against T1, Renin (Homo sapiens, UniProt P00797) (assay: Inhibition of human plasma renin).
T1 sequence (P00797 whole entry): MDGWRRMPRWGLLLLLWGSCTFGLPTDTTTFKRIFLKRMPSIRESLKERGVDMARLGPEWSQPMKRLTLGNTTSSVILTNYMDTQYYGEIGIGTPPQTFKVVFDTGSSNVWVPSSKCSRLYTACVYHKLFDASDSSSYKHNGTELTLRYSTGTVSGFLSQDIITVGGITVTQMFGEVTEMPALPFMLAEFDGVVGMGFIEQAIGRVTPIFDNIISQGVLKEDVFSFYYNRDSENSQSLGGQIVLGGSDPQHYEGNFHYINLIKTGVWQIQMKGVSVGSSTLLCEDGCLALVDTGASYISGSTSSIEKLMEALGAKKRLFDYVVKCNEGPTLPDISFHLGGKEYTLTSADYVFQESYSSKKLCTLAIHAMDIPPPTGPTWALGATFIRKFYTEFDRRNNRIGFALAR
Assay type: cell-free
How it was run: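 Enriched human plasma renin preparation, substrate its own endogenous angiotensinogen (about 2×10^-6 M). Inhibitor added over a range of increasing concentrations. Angiotensin I released was quantified by RIA. With substrate held constant across the series, IC50 is treated as linearly proportional to Ki.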
In the case of COC(=O)C[C@H](O)[C@H](CC(C)C)NC(=O)[C@H](C)NC(=O)C[C@H](O)[C@H](CC(C)C)NC(=O)[C@H](CCSC)NC(=O)[C@H](Cc1ccccc1)NC(=O)OC(C)(C)C (Boc-FM[Sta]A[Sta]-OMe), the pIC50 was 6.50. COC(=O)C[C@H](O)[C@H](CC(C)C)NC(=O)[C@H](C)NC(=O)C[C@H](O)[C@H](CC(C)C)NC(=O)[C@H](CO)NC(=O)[C@H](Cc1ccccc1)NC(=O)OC(C)(C)C (Boc-FS[Sta]A[Sta]-OMe) showed a pIC50 of 6.36. Compound COC(=O)C[C@H](O)[C@H](CC(C)C)NC(=O)[C@H](C)NC(=O)C[C@H](O)[C@H](CC(C)C)NC(=O)C(NC(=O)[C@H](Cc1ccccc1)NC(=O)OC(C)(C)C)c1ccccc1 (some centres undefined) (Boc-F[ξPhg][Sta]A[Sta]-OMe) has a pIC50 of 7.03. Compound COC(=O)C[C@H](O)[C@H](CC(C)C)NC(=O)[C@H](C)NC(=O)C[C@H](O)[C@H](CC(C)C)NC(=O)[C@H](Cc1ccccc1)NC(=O)[C@H](Cc1ccccc1)NC(=O)CC(C)C (Isovaleryl-FF[Sta]A[Sta]-OMe) has a pIC50 of 6.50. COC(=O)C[C@H](O)[C@H](CC(C)C)NC(=O)[C@H](C)NC(=O)C[C@H](O)[C@H](CC(C)C)NC(=O)C(NC(=O)[C@H](Cc1ccccc1)NC(=O)OC(C)(C)C)C1CCCCC1 (some centres undefined) (Boc-F[ξChg][Sta]A[Sta]-OMe) was tested, and the pIC50 was 6.82. With COC(=O)C[C@H](O)[C@H](CC(C)C)NC(=O)[C@H](C)NC(=O)C[C@H](O)[C@H](CC(C)C)NC(=O)C(NC(=O)[C@H](Cc1ccccc1)NC(=O)OC(C)(C)C)c1cccs1 (some centres undefined) (Boc-F[X1][Sta]A[Sta]-OMe) the pIC50 was 6.60. With COC(=O)C[C@H](O)[C@H](CC(C)C)NC(=O)[C@H](C)NC(=O)C[C@H](O)[C@H](CC(C)C)NC(=O)C(NC(=O)[C@H](Cc1ccccc1)NC(=O)OC(C)(C)C)C1CCCC1 (some centres undefined) (Boc-F[ξGly(cPent)][Sta]A[Sta]-OMe) the pIC50 was 7.43. With CCOC[C@H](NC(=O)[C@H](Cc1ccccc1)NC(=O)OC(C)(C)C)C(=O)N[C@@H](CC(C)C)[C@@H](O)CC(=O)N[C@@H](C)C(=O)N[C@@H](CC(C)C)[C@@H](O)CC(=O)OC (Boc-FS(Et)[Sta]A[Sta]-OMe) the pIC50 was 6.95. COC(=O)C[C@H](O)[C@H](CC(C)C)NC(=O)[C@H](C)NC(=O)C[C@H](O)[C@H](CC(C)C)NC(=O)[C@H](CC1CCCCC1)NC(=O)[C@H](Cc1ccccc1)NC(=O)OC(C)(C)C (Boc-F[Cha][Sta]A[Sta]-OMe) was tested, and the pIC50 was 6.31. Work on COC(=O)C[C@H](O)[C@H](CC(C)C)NC(=O)[C@H](C)NC(=O)C[C@H](O)[C@H](CC(C)C)NC(=O)[C@H](Cc1c[nH]c2ccccc12)NC(=O)[C@H](Cc1ccccc1)NC(=O)OC(C)(C)C (Boc-FW[Sta]A[Sta]-OMe) yielded a pIC50 of 6.92. Work on COC(=O)C[C@H](O)[C@H](CC(C)C)NC(=O)[C@H](C)NC(=O)C[C@H](O)[C@H](CC(C)C)NC(=O)[C@H](Cc1ccccc1)NC(=O)[C@H](Cc1ccccc1)NC(C)=O (Ac-FF[Sta]A[Sta]-OMe) yielded a pIC50 of 5.85. Compound COC(=O)C[C@H](O)[C@H](CC(C)C)NC(=O)[C@H](C)NC(=O)C[C@H](O)[C@H](CC(C)C)NC(=O)[C@H](CCS(C)(=O)=O)NC(=O)[C@H](Cc1ccccc1)NC(=O)OC(C)(C)C (Boc-F[Met(O2)][Sta]A[Sta]-OMe) has a pIC50 of 5.00. COC(=O)C[C@H](O)[C@H](CC(C)C)NC(=O)[C@H](C)NC(=O)C[C@H](O)[C@H](CC(C)C)NC(=O)[C@H](COCc1ccccc1)NC(=O)[C@H](Cc1ccccc1)NC(=O)OC(C)(C)C (Boc-FS(Bn)[Sta]A[Sta]-OMe) gave a pIC50 of 6.76. Work on COC(=O)C[C@H](O)[C@H](CC(C)C)NC(=O)[C@H](C)NC(=O)C[C@H](O)[C@H](CC(C)C)NC(=O)[C@H](COCc1cccnc1)NC(=O)[C@H](Cc1ccccc1)NC(=O)OC(C)(C)C (Boc-FS(X2)[Sta]A[Sta]-OMe) yielded a pIC50 of 6.50. COC(=O)C[C@H](O)[C@H](CC(C)C)NC(=O)[C@H](C)NC(=O)C[C@H](O)[C@H](CC(C)C)NC(=O)[C@H](CCC(N)=O)NC(=O)[C@H](Cc1ccccc1)NC(=O)OC(C)(C)C (Boc-FQ[Sta]A[Sta]-OMe) gave a pIC50 of 6.50. CCCC[C@H](NC(=O)[C@H](Cc1ccccc1)NC(=O)OC(C)(C)C)C(=O)N[C@@H](CC(C)C)[C@@H](O)CC(=O)N[C@@H](C)C(=O)N[C@@H](CC(C)C)[C@@H](O)CC(=O)OC (Boc-F[Nle][Sta]A[Sta]-OMe) was tested, and the pIC50 was 6.92. Work on CCCC[C@H](NC(=O)[C@H](Cc1ccccc1)NC(=O)OC(C)(C)C)C(=O)N[C@@H](CC(C)C)[C@@H](O)CC(=O)N[C@@H](C)C(=O)N[C@@H](CC(C)C)[C@@H](O)CC(=O)O (Boc-F[Nle][Sta]A[Sta]-OH) yielded a pIC50 of 7.52. COC(=O)C[C@H](O)[C@H](CC(C)C)NC(=O)[C@H](C)NC(=O)C[C@H](O)[C@H](CC(C)C)NC(=O)[C@H](Cc1ccc(OCc2ccccc2)cc1)NC(=O)[C@H](Cc1ccccc1)NC(=O)OC(C)(C)C (Boc-FY(Bn)[Sta]A[Sta]-OMe) showed a pIC50 of 5.85. For COC(=O)C[C@H](O)[C@H](CC(C)C)NC(=O)[C@H](C)NC(=O)C[C@H](O)[C@H](CC(C)C)NC(=O)[C@H](CC(N)=O)NC(=O)[C@H](Cc1ccccc1)NC(=O)OC(C)(C)C (Boc-FN[Sta]A[Sta]-OMe), the pIC50 was 5.92.
